We go through twelve compounds from ChEMBL document CHEMBL4000219, “Synthesis and biological evaluation of naphthoquinone-coumarin conjugates as topoisomerase II inhibitors” (Bioorg Med Chem Lett, 2017).

Assay [1] concerns the target T1, DNA topoisomerase 2-alpha (Homo sapiens, UniProt P11388). Nature of the assay: Inhibition of human topoisomerase-2 alpha expressed in baculovirus infected insect cells assessed as reduction in enzyme-meditaed supercoiled pRYG DNA substrate relaxation at 100 uM in presence of buffer containing DTT after 30 mins by agarose gel electrophoresis method. The method in brief:
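2U hTopoII on covalently closed negatively supercoiled pRYG plasmid, in 1% (v/v) DMSO. Commercial reaction buffer containing DTT. Etoposide, ICRF-187 and merbarone as controls. Agarose gel run without ethidium bromide separates supercoiled forms from relaxed topoisomers.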

The target in assay [2] is T1, DNA topoisomerase 2-alpha. Nature of the assay: Inhibition of human topoisomerase-2 alpha expressed in baculovirus infected insect cells assessed as reduction in enzyme-meditaed supercoiled pRYG DNA substrate relaxation at 100 uM in presence of buffer containing 2-mercaptoethanol after 30 mins by agarose gel electrophoresis method. The method in brief:
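2U hTopoII on covalently closed negatively supercoiled pRYG plasmid, in 1% (v/v) DMSO. Home-made reaction buffer with 2-mercaptoethanol as reducing agent. Etoposide, ICRF-187 and merbarone as controls. Agarose gel run without ethidium bromide separates supercoiled substrate from relaxed topoisomers.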

Assay [3] has as its target T1, DNA topoisomerase 2-alpha. The experiment in a line: Inhibition of human topoisomerase-2 alpha expressed in baculovirus infected insect cells assessed as reduction in enzyme-meditaed supercoiled pRYG DNA substrate relaxation in presence of buffer containing DTT after 30 mins by agarose gel electrophoresis method. The method in brief:
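hTopoII relaxation of supercoiled pRYG plasmid in commercial DTT-containing reaction buffer, with compounds at 10, 30 and 100. Gel bands quantified as percent inhibition. Three independent assays, mean + SEM.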

Assay [4] addresses T1, DNA topoisomerase 2-alpha. The experiment in a line: Poison activity at human topoisomerase-2 alpha expressed in baculovirus infected insect cells assessed as stabilization of cleavage complex at 100 uM using pRYG DNA as substrate after 10 mins by ethidium bromide staining based agarose gel electrophoresis method. The method in brief:
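Cleavage assay: 10U hTopoII on negatively supercoiled pRYG plasmid, in 1% (v/v) DMSO. Etoposide as positive control. Agarose gel run in the presence of ethidium bromide separates supercoiled substrate from linearized plasmid intermediate.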

Assay [5] has as its target T1, DNA topoisomerase 2-alpha. Nature of the assay: Inhibition of human topoisomerase-2 alpha ATPase activity expressed in baculovirus infected insect cells assessed as disappearance of NADH at 10 uM using pBR322 DNA as substrate preincubated for 10 mins followed by ATP addition measured up to 35 mins by spectrophotometric based pyruvate kinase/lactate dehydrogenase coupled enzyme assay relative to control. The method in brief: (§1)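 hTopoII ATPase measured in an ATPase/pyruvate kinase/lactate dehydrogenase linked assay as decline of NADH absorbance at 340 nm. Activity expressed as percent of 1% DMSO control.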

The target of assay [6] is T1, DNA topoisomerase 2-alpha. The experiment in a line: Inhibition of human topoisomerase-2 alpha ATPase activity expressed in baculovirus infected insect cells assessed as disappearance of NADH at 30 uM using pBR322 DNA as substrate preincubated for 10 mins followed by ATP addition measured up to 35 mins by spectrophotometric based pyruvate kinase/lactate dehydrogenase coupled enzyme assay relative to control. In a few lines:
as §1

In assay [7] the target is T1, DNA topoisomerase 2-alpha. The experiment in a line: Inhibition of human topoisomerase-2 alpha ATPase activity expressed in baculovirus infected insect cells assessed as disappearance of NADH at 100 uM using pBR322 DNA as substrate preincubated for 10 mins followed by ATP addition measured up to 35 mins by spectrophotometric based pyruvate kinase/lactate dehydrogenase coupled enzyme assay relative to control. The method in brief: as §1

Assay [8] relates to Escherichia coli. Nature of the assay: Inhibition of Escherichia coli DNA gyrase assessed as reduction in enzyme-mediated supercoiling activity at 100 uM using ladder of partially relaxed pBlueScript 2 KS+ DNA as substrate after 1 hr by agarose gel electrophoresis method. In a few lines:
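2.5U E. coli DNA gyrase acting on a ladder of partially relaxed forms as substrate, in 1% (v/v) DMSO. Agarose gel run without ethidium bromide separates the relaxed ladder from monomeric supercoiled product.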

In assay [9] the test system is Escherichia coli. Nature of the assay: Inhibition of Escherichia coli DNA topisomerase-1 assessed as reduction in enzyme-mediated relaxation of supercoiled pBlueScript 2 KS+ DNA substrate at 100 uM after 1 hr by agarose gel electrophoresis method. The method in brief:
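2.5U E. coli TopoI acting on supercoiled monomer substrate, in 1% (v/v) DMSO. Chloroquine and etoposide as controls. Agarose gel run without ethidium bromide separates supercoiled substrate from relaxed products.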

The test system of assay [10] is Escherichia coli. The experiment in a line: Inhibition of Escherichia coli DNA topisomerase-1 assessed as reduction in enzyme-mediated unwinding activity at 100 uM using ladder of partially relaxed pBlueScript 2 KS+ DNA as substrate after 1 hr by agarose gel electrophoresis method. In a few lines: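 E. coli TopoI unwinding assay for intercalation: a ladder of partially relaxed forms as substrate, in 1% (v/v) DMSO. Chloroquine as control. Agarose gel run without ethidium bromide separates the ladder from relaxed products.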

Molecules are shown by their SMILES. The source made the active and inactive calls. No cut-off for these calls is given here.

T1 sequence (P11388 whole entry): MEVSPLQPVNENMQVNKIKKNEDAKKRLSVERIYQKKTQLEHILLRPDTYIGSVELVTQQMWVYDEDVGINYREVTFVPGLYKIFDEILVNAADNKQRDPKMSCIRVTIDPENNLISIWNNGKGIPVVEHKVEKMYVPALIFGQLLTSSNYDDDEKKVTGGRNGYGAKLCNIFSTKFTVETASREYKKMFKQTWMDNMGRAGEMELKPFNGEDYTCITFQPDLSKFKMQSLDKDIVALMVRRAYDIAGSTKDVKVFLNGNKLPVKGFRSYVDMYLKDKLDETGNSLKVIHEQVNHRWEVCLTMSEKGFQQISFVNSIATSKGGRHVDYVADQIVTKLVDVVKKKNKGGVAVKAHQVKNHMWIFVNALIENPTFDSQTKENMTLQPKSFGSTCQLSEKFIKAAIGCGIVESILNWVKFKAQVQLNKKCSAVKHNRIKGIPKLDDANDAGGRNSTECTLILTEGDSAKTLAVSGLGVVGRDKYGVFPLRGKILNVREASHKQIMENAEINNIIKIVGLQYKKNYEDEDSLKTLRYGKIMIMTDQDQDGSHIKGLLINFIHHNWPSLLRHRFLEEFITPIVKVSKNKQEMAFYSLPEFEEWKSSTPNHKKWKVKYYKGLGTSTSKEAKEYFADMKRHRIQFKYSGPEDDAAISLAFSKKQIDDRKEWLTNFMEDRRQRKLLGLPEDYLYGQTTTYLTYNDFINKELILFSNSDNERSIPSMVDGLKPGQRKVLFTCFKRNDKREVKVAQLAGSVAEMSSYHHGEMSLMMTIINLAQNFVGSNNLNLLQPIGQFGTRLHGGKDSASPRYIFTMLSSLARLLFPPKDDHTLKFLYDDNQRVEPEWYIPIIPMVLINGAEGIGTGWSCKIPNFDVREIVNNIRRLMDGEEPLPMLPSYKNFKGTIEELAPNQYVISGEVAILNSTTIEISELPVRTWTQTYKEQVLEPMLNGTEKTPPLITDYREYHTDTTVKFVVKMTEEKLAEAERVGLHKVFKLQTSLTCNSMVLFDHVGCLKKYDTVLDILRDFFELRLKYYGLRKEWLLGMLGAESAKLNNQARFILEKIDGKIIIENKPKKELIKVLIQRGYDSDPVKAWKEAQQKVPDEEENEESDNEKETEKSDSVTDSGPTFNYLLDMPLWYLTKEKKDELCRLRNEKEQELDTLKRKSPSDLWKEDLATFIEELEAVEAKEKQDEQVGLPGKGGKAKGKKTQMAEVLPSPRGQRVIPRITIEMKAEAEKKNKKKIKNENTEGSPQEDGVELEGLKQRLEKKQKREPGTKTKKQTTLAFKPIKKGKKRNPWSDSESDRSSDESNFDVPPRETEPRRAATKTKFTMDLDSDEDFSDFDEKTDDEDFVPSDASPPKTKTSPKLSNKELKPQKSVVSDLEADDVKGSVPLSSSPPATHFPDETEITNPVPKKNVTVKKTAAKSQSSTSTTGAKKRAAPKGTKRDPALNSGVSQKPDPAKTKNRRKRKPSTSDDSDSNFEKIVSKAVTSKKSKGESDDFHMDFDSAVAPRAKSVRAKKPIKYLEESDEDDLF

As usually defined, the inhibition is how much of the control response was suppressed. The IC50 is the concentration that inhibits the measured activity by half. On to `O=C1C(O)=C(C(c2ccc([N+](=O)[O-])cc2)c2c(O)c3ccccc3oc2=O)C(=O)c2ccccc21` (centres undefined), for which the inhibition entry in assay [1] and in [2] was “Active” in each case. Also, the IC50 in [3] fell in the range of 10 to 30 µM. For the same compound, the outcome in [4] was inactive. Besides, the inhibition was 34% in [5], 39% in assay [6] and 61% in assay [7]. Besides, the inhibition entry with Escherichia coli [8], in the assay with Escherichia coli [9] and in the assay on Escherichia coli [10] was “inactive” in each case.

In the case of `O=C1C(O)=C(C(c2ccc(Cl)cc2)c2c(O)c3ccccc3oc2=O)C(=O)c2ccccc21` (centres undefined), the inhibition result in assay [1] and in assay [2] was “Active” in each case. In addition, in assay [3], the IC50 was in the range of 10 to 30 µM. The result in assay [4] was inactive. Moreover, the inhibition amounted to 61% in assay [5], 78% in assay [6] and 94% in [7]. The inhibition entry with Escherichia coli [8], with Escherichia coli [9] and in the assay on Escherichia coli [10] was “inactive” each time.

In the case of `O=C1C(O)=C(C(c2ccc3c(c2)OCO3)c2c(O)c3ccccc3oc2=O)C(=O)c2ccccc21` (centres undefined), the inhibition result in assay [1] and in assay [2] was “Active” each time. Moreover, in assay [3], the IC50 was in the range of 10 to 30 µM. Further, the outcome in assay [4] was inactive. Also, the inhibition in [5] turned out to be 43%; in assay [6] it was 67%; in assay [7], 94%. Besides, the inhibition entry in the assay with Escherichia coli [8], in the assay on Escherichia coli [9] and with Escherichia coli [10] was “inactive” in each case.

On to `COc1cc([C@@H]2c3cc4c(cc3[C@@H](O[C@@H]3O[C@@H]5CO[C@@H](C)O[C@H]5[C@H](O)[C@H]3O)[C@H]3COC(=O)[C@H]23)OCO4)cc(OC)c1O`, for which the inhibition entry in assay [1] is “Active”. For the same compound, in assay [2], the inhibition entry is “inactive”. The result in assay [4] was Active.

Regarding `O=C1C(O)=C(C(c2ccccc2)c2c(O)c3ccccc3oc2=O)C(=O)c2ccccc21` (centres undefined), the inhibition entry in assay [1] and in [2] was “Active” throughout. Also, the IC50 in [3] lay in the range of 10 to 30 µM. In addition, the result in assay [4] was inactive. Further, the values for the inhibition in assay [5], in assay [6] and in assay [7] were 69%, 87% and 94%, respectively. For the same compound, the inhibition result in the assay with Escherichia coli [8], in the assay on Escherichia coli [9] and in the assay with Escherichia coli [10] was “inactive” each time.

On to `O=C1C(O)=C(C(c2ccc(F)cc2)c2c(O)c3ccccc3oc2=O)C(=O)c2ccccc21` (centres undefined), for which the inhibition result in assay [1] and in [2] was “Active” throughout. Moreover, in assay [3], the IC50 lay within 10 to 30 µM. Moreover, in assay [4], the result was inactive. Further, the values for the inhibition in [5], in assay [6] and in assay [7] were 67%, 90% and 94%, respectively. Moreover, the inhibition entry in the assay on Escherichia coli [8], in the assay on Escherichia coli [9] and in the assay with Escherichia coli [10] was “inactive” in each case.

For `O=C1NC(=S)NC(=O)C1C(=O)Nc1ccccc1`, in [1], the inhibition entry is “Active”. The inhibition entry in [2] is “inactive”.

Consider `O=C(O)c1cn(C2CC2)c2cc(N3CCNCC3)c(F)cc2c1=O`, for which the inhibition result in the assay with Escherichia coli [8] was “Active”.

Take `O=C1C(O)=C(C(c2ccc(Br)cc2)c2c(O)c3ccccc3oc2=O)C(=O)c2ccccc21` (centres undefined): the inhibition entry in assay [1] and in assay [2] was “Active” throughout. For the same compound, in [3], the IC50 fell in the range of 10 to 30 µM. Moreover, the outcome in [4] was inactive. In addition, the inhibition in [5] is 40%; in [6], 57%; in [7], 96%. In addition, the inhibition entry in the assay with Escherichia coli [8], with Escherichia coli [9] and in the assay on Escherichia coli [10] was “inactive” each time.

As to `O=C1C(O)=C(C(c2ccccc2F)c2c(O)c3ccccc3oc2=O)C(=O)c2ccccc21` (centres undefined), the inhibition result in [1] and in [2] was “Active” throughout. Moreover, the IC50 in assay [3] fell in the range of 10 to 30 µM. In assay [4], the result was inactive. The inhibition came out at 24% in assay [5], 30% in [6] and 82% in [7]. For the same compound, the inhibition entry with Escherichia coli [8], in the assay on Escherichia coli [9] and in the assay on Escherichia coli [10] was “inactive” in each case.

For `CCN(CC)CCCC(C)Nc1ccnc2cc(Cl)ccc12` (centres undefined), the inhibition result in the assay on Escherichia coli [9] is “Active”.

Consider `C[C@@H](CN1CC(=O)NC(=O)C1)N1CC(=O)NC(=O)C1`, for which, in assay [1], the inhibition entry is “Active”. The inhibition entry in assay [2] was “inactive”.
